Test results: ChEMBL document CHEMBL2311397, “Design and synthesis of cyclopropylamide analogues of combretastatin-A4 as novel microtubule-stabilizing agents” (J Med Chem, 2013)

Tests used:
Tubulin (Homo sapiens) [1] = target: T1, Tubulin (Homo sapiens) (UniProt P68371+Q9H4B7+P0DPH7+P68366+Q13509+Q71U36+P04350+Q3ZCM7+P07437+P68363+Q9BQE3+Q6PEY2+Q13885+Q9BVA1+Q9BUF5); test: (§1) Activation of tubulin (unknown origin) polymerization; assay type: protein-complex assay
Summary of the method: (§2)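 Purified brain tubulin (kit), final 3.0 mg/mL, in 80.0 mM PIPES sesquisodium pH 6.9, 2.0 mM MgCl2, 0.5 mM EGTA, 1 mM GTP, 10.2% glycerol; components prewarmed to 37 °C, reaction started by adding tubulin. A340 read each minute for 1 h. Single-point % stimulation used 10 μM compound; EC50 from 3.75, 7.5, 15, 30, 60 μM.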

Tubulin = test: as §1; assay type: protein-complex assay, Homo sapiens; summary of the method: as §2
Tubulin (Homo sapiens) [2] = target: T1, Tubulin (Homo sapiens); test: Activation of tubulin (unknown origin) polymerization at 10 uM; assay type: protein-complex assay; summary of the method: as §2
K562 = test: Cytotoxicity against human K562 cells after 48 hrs by MTT assay; assay type: functional, cell-based
Summary of the method: (§3)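 Log-phase cells (40000–50000 cells/mL) grown in DMEM with 10% fetal calf serum (5% CO2, 37 °C) and exposed 48 h to five concentrations, 3–5 replicates. Read-out was MTT with absorbance at 570 nm; IC50 reported as mean ± SD of three independent experiments. Resistant A549 and HeLa sublines were made by stepwise paclitaxel selection; resistance index = IC50(resistant)/IC50(sensitive).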

[3] = Cytotoxicity against human QGY cells after 48 hrs by MTT assay; assay type: functional, cell-based; summary of the method: as §3
SW480 = test: Cytotoxicity against human SW480 cells after 48 hrs by MTT assay; assay type: functional, cell-based; summary of the method: as §3
HeLa = test: Cytotoxicity against human HeLa cells after 48 hrs by MTT assay; assay type: functional, cell-based; summary of the method: as §3
A549 [4] = test: Cytotoxicity against human A549 cells after 48 hrs by MTT assay; assay type: functional, cell-based; summary of the method: as §3
A549 [5] = test: Cytotoxicity against paclitaxel-resistant human A549 cells after 48 hrs by MTT assay; assay type: functional, cell-based; conditions: A549, 48 h; summary of the method: as §3
Mus musculus = test: Toxicity in human A549 cells xenografted BALB/c nude mouse assessed as change in body weight at 30 mg/kg, ig; assay type: organism-based; parameters: dose 30 mg/kg, route intragastric; conditions: in vivo, po
Summary of the method: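 Male BALB/c nude mice, 5 weeks old (18–20 g), implanted subcutaneously in the right armpit with A549 tumor fragments (3 mm3). On day 13, at 100–200 mm3, daily intragastric dosing began: 100 or 500 mg/kg test compound, or 30 mg/kg paclitaxel, in Tween-80 diluted with saline. Vehicle given ip. Tumor volume and body weight followed; n = 6; inhibition rate at day 16.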

Compound	Activity (Tubulin (Homo sapiens) [2]) [%]	IC50 (K562; Homo sapiens, K562, 48 h) [µM]	IC50 ([3]; Homo sapiens, QGY, 48 h) [µM]	IC50 (SW480; Homo sapiens, SW480, 48 h) [µM]	IC50 (HeLa; Homo sapiens, HeLa, 48 h) [µM]	IC50 (A549 [4]; Homo sapiens, A549, 48 h) [µM]	other results
CCOC(=O)[C@]1(C(=O)NCc2ccc(C)cc2)C[C@H]1c1cc(OC)c(OC)c(OC)c1	79.3	> 100	32.1	36.4	28.5	13.3	Activity (Tubulin (Homo sapiens) [1]): Dose-dependent effect; EC50 (Tubulin): 5.83 µM
COc1cc([C@@H]2C[C@]2(CO)C(=O)Nc2ccccc2)cc(OC)c1OC	31.5	> 100	51.3	33.3	32	24.1	EC50 (Tubulin): 14.3 µM
CCOC(=O)C1(C(=O)Nc2ccc(OC)cc2)CC1c1cc(OC)c(OC)c(OC)c1 (cis isomer)	25	–	–	–	–	–	–
CCOC(=O)C1(C(=O)Nc2ccccc2)CC1c1cc(OC)c(OC)c(OC)c1 (cis isomer) [listing 1 of 2 here]	23.2	–	–	–	–	–	–
CCOC(=O)C1(C(=O)Nc2ccc(F)cc2)CC1c1cc(OC)c(OC)c(OC)c1 (trans isomer) [listing 1 of 2 here]	7.9	–	–	–	–	–	–
CCOC(=O)C1(C(=O)NCCc2ccc(F)cc2)CC1c1cc(OC)c(OC)c(OC)c1 (cis isomer)	40.8	–	–	–	–	–	–
CCOC(=O)[C@]1(C(=O)Nc2ccccc2Cl)C[C@H]1c1cc(OC)c(OC)c(OC)c1	28.6	20.7	28	25.6	42.4	13.4	EC50 (Tubulin): 16.9 µM
CCOC(=O)C1(C(=O)Nc2cccc(Cl)c2)CC1c1cc(OC)c(OC)c(OC)c1 (stereo in doubt; cis) [listing 1 of 2 here]	50	–	–	–	–	–	–
CC(=O)O[C@H]1C(=O)[C@@]2(C)[C@H]([C@H](OC(=O)c3ccccc3)[C@]3(O)C[C@H](OC(=O)[C@H](O)[C@@H](NC(=O)c4ccccc4)c4ccccc4)C(C)=C1C3(C)C)[C@]1(OC(C)=O)CO[C@@H]1C[C@@H]2O [PACLITAXEL]	245	0.0157	0.0113	0.0121	–	0.0082	EC50 (Tubulin): 1.23 µM; IC50 (A549 [5]): 1.04 µM; Activity (Mus musculus): Toxic
CCOC(=O)C1(C(=O)NCc2ccc(F)cc2)CC1c1cc(OC)c(OC)c(OC)c1 (trans isomer)	–	–	–	–	–	–	IC50 (K562; k562): 43.1 µM; IC50 ([3]; qgy): > 100 µM; IC50 (SW480; sw480): 28.4 µM; IC50 (HeLa; hela): 27.8 µM; IC50 (A549 [4]; a549): 34.1 µM
CCOC(=O)[C@]1(C(=O)Nc2ccccc2Cl)C[C@@H]1c1cc(OC)c(OC)c(OC)c1	–	19.5	34.7	> 100	> 100	50.9	–
O=c1[nH]cc(F)c(=O)[nH]1 [FLUOROURACIL]	–	114	126	158	143	56	–
CCOC(=O)[C@@]1(C(=O)NCc2ccc(C)cc2)C[C@@H]1c1cc(OC)c(OC)c(OC)c1	–	> 100	> 100	> 100	> 100	> 100	–
CCOC(=O)C1(C(=O)Nc2cccc(Cl)c2)CC1c1cc(OC)c(OC)c(OC)c1 (stereo in doubt; cis) [listing 2 of 2 here]	–	52.1	–	37.4	–	25.6	IC50 ([3]; qgy): 46.3 µM; IC50 (HeLa; hela): 35.1 µM
COc1cc([C@@H]2C[C@@]2(CO)C(=O)Nc2ccccc2)cc(OC)c1OC	–	> 100	36.7	76.8	86.4	43.2	–
CCOC(=O)C1(C(=O)Nc2ccccc2[N+](=O)[O-])CC1c1cc(OC)c(OC)c(OC)c1 (trans isomer)	–	–	–	–	–	–	IC50 (K562; k562): > 100 µM; IC50 ([3]; qgy): > 100 µM; IC50 (SW480; sw480): 31.8 µM; IC50 (HeLa; hela): 35.1 µM; IC50 (A549 [4]; a549): 30.9 µM
CCOC(=O)C1(C(=O)NCc2ccc(OC)cc2)CC1c1cc(OC)c(OC)c(OC)c1 (cis isomer)	–	> 100	> 100	> 100	> 100	> 100	–
CCOC(=O)C1(C(=O)NCc2ccc(OC)cc2)CC1c1cc(OC)c(OC)c(OC)c1 (trans isomer)	50	–	–	–	–	–	–
CCOC(=O)C1(C(=O)NCc2ccccc2)CC1c1cc(OC)c(OC)c(OC)c1 (cis isomer)	–	> 100	> 100	89.6	46.5	79.5	–
CCOC(=O)C1(C(=O)Nc2ccc(F)cc2)CC1c1cc(OC)c(OC)c(OC)c1 (cis isomer)	–	63.7	–	46.7	62.4	22.4	IC50 ([3]; qgy): 79.1 µM
CCOC(=O)C1(C(=O)Nc2ccccc2)CC1c1cc(OC)c(OC)c(OC)c1 (cis isomer) [listing 2 of 2 here]	–	> 100	59.3	–	> 100	31.5	IC50 (SW480; sw480): 49 µM
COc1cc([C@@H]2C[C@@]2(CO)C(=O)NCc2ccc(C)cc2)cc(OC)c1OC	–	> 100	58.7	76.3	41.2	46.3	–
CCOC(=O)C1(C(=O)Nc2cccc([N+](=O)[O-])c2)CC1c1cc(OC)c(OC)c(OC)c1 (stereo in doubt; cis)	–	> 100	> 100	–	59.4	76.4	IC50 (SW480; sw480): > 100 µM
CCOC(=O)C1(C(=O)Nc2ccc(F)cc2)CC1c1cc(OC)c(OC)c(OC)c1 (trans isomer) [listing 2 of 2 here]	–	–	–	–	–	–	IC50 (K562; k562): > 100 µM; IC50 ([3]; qgy): 36.1 µM; IC50 (SW480; sw480): 42 µM; IC50 (HeLa; hela): 36.8 µM; IC50 (A549 [4]; a549): 28 µM
CCOC(=O)[C@@]1(C(=O)Nc2ccccc2)C[C@@H]1c1cc(OC)c(OC)c(OC)c1	–	> 100	> 100	> 100	> 100	> 100	–
